ChEMBL document CHEMBL1143019, “Hybrid molecules of estrone: new compounds with potential antibacterial, antifungal, and antiproliferative activities” (2007)
≈ marks a conversion by molar mass, not a printed value.

Assays:
Candida tropicalis [1] = test: Antifungal activity against Candida tropicalis 156 after 48 hrs; assay type: functional
How it was run: (§1)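 Modified NCCLS M27-A broth microdilution with clinical isolates subcultured on Sabouraud dextrose agar. Suspensions diluted 1:50 in RPMI 1640 to give a final inoculum of 0.5–2.5×10³ CFU/mL for yeasts or 0.5–5×10⁴ CFU/mL for molds. The RPMI had L-glutamine, no bicarbonate, and 0.165 M MOPS to pH 7.0. Twofold dilutions from 250 to 0.49. Plates held at 35 °C, humid, without agitation. MIC is the lowest concentration giving ≥80% inhibition versus drug-free control, read at 24 and 48 h.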

Mycobacterium avium [2] = test: Antimicrobial activity against Mycobacterium avium My 330/88 after 14 days; assay type: functional; conditions: 336 h
Trichophyton benhamiae [3] = test: Antifungal activity against Trichophyton mentagrophytes 445 after 120 hrs; assay type: functional, Arthroderma benhamiae
How it was run: (§2)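 Same modified M27-A microdilution with the mold inoculum of 0.5–5×10⁴ CFU/mL. Medium was RPMI 1640 with L-glutamine, no bicarbonate, and 0.165 M MOPS at pH 7.0. Twofold dilutions from 250 to 0.49. Incubated at 35 °C in a humid atmosphere.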

L929 = test: Antiproliferative activity against mouse L929 cells after 72 hrs; assay type: functional; conditions: L929, 72 h
How it was run: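 About 10,000 adherent cells per well in RPMI 1640 with 10% heat-inactivated FBS and penicillin/streptomycin, without HEPES. Exposed to 10 concentrations for 72 h at 37 °C in humidified 5% CO₂. Monolayers fixed with glutaraldehyde, stained 15 min with 0.05% methylene blue, and eluted with 0.33 N HCl; OD read at 630 nm. GI50 derived from dose–response curves relative to control.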

HeLa = test: Cytotoxicity against human HeLa cells after 72 hrs; assay type: functional; conditions: for CC50: Homo sapiens, HeLa, 72 h
How it was run: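 About 10,000 cells per well in RPMI 1640 were preincubated 48 h without compound. The 10 test concentrations were then applied onto the monolayers and incubated 72 h at 37 °C in humidified 5% CO₂. Monolayers fixed with glutaraldehyde, stained with 0.05% methylene blue, and eluted with 0.33 N HCl; optical density measured at 630 nm.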

Pichia kudriavzevii [4] = test: Antifungal activity against Candida krusei E28 after 48 hrs; assay type: functional; how it was run: as §1
Aspergillus fumigatus [5] = test: Antifungal activity against Aspergillus fumigatus 231 after 24 hrs; assay type: functional; how it was run: as §1
Mycobacterium kansasii [6] = test: Antimicrobial activity against Mycobacterium kansasii My 235/80 after 7 days; assay type: functional; conditions: 168 h
How it was run: (§3)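 Run in Šula semisynthetic liquid medium containing bovine serum. Compounds added as DMSO solutions at final concentrations of […]. Each strain was also inoculated onto Löwenstein–Jensen medium to control inoculum sterility and growth.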

Pichia kudriavzevii [7] = test: Antifungal activity against Candida krusei E28 after 24 hrs; assay type: functional; how it was run: as §1
Mycobacterium kansasii [8] = test: Antimicrobial activity against Mycobacterium kansasii My 6509/96 after 14 days; assay type: functional; conditions: 336 h; how it was run: as §3
Trichosporon beigelii [9] = test: Antifungal activity against Trichosporon beigelii 1188 after 48 hrs; assay type: functional; how it was run: as §1
Mycobacterium kansasii [10] = test: Antimicrobial activity against Mycobacterium kansasii My 6509/96 after 7 days; assay type: functional; conditions: 168 h; how it was run: as §3
K562 = test: Antiproliferative activity against human K562 cells after 72 hrs; assay type: functional; conditions: K562, 72 h
How it was run: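 About 10,000 suspension cells per well in RPMI 1640 with 10% heat-inactivated FBS and penicillin/streptomycin, without HEPES. Exposed to 10 concentrations for 72 h at 37 °C in humidified 5% CO₂. Wells diluted 1:50 in CASYTON and counted electronically, each result the mean of three successive counts. GI50 is where the concentration–response curve crosses 50% of control cell count.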

Candida albicans [11] = test: Antifungal activity against Candida albicans ATCC 44859 after 48 hrs; assay type: functional; conditions: ATCC 44859, 48 h; how it was run: as §1
[12] = test system: Mycobacterium tuberculosis; test: Antimicrobial activity against Mycobacterium tuberculosis My 331/88 after 14 days; assay type: functional; conditions: 336 h
Aspergillus fumigatus [13] = test: Antifungal activity against Aspergillus fumigatus 231 after 48 hrs; assay type: functional; how it was run: as §1
Nakaseomyces glabratus [14] = test: Antifungal activity against Candida glabrata 20/I after 48 hrs; assay type: functional; how it was run: as §1
Lichtheimia corymbifera [15] = test: Antifungal activity against Absidia corymbifera 272 after 48 hrs; assay type: functional; how it was run: as §1
Trichophyton benhamiae [16] = test: Antifungal activity against Trichophyton mentagrophytes 445 after 72 hrs; assay type: functional, Arthroderma benhamiae; how it was run: as §2
Mycobacterium avium [17] = test: Antimicrobial activity against Mycobacterium avium My 330/88 after 21 days; assay type: functional; conditions: 504 h
Candida albicans [18] = test: Antifungal activity against Candida albicans ATCC 44859 after 24 hrs; assay type: functional; conditions: ATCC 44859, 24 h; how it was run: as §1
Lichtheimia corymbifera [19] = test: Antifungal activity against Absidia corymbifera 272 after 24 hrs; assay type: functional; how it was run: as §1
Candida tropicalis [20] = test: Antifungal activity against Candida tropicalis 156 after 24 hrs; assay type: functional; how it was run: as §1
Trichosporon beigelii [21] = test: Antifungal activity against Trichosporon beigelii 1188 after 24 hrs; assay type: functional; how it was run: as §1
Nakaseomyces glabratus [22] = test: Antifungal activity against Candida glabrata 20/I after 24 hrs; assay type: functional; how it was run: as §1
Mycobacterium kansasii [23] = test: Antimicrobial activity against Mycobacterium kansasii My 6509/96 after 21 days; assay type: functional; conditions: 504 h; how it was run: as §3
Mycobacterium kansasii [24] = test: Antimicrobial activity against Mycobacterium kansasii My 235/80 after 14 days; assay type: functional; conditions: 336 h; how it was run: as §3
Mycobacterium kansasii [25] = test: Antimicrobial activity against Mycobacterium kansasii My 235/80 after 21 days; assay type: functional; conditions: 504 h; how it was run: as §3
[26] = test system: Mycobacterium tuberculosis; test: Antimicrobial activity against Mycobacterium tuberculosis My 331/88 after 21 days; assay type: functional; conditions: 504 h

SMILES	MIC (Candida tropicalis [1])	MIC (Trichophyton benhamiae [3])	GI50 (L929)	CC10 (HeLa)	CC50 (HeLa)	MIC (Pichia kudriavzevii [4])	MIC (Aspergillus fumigatus [5])	MIC (Pichia kudriavzevii [7])	MIC (Trichosporon beigelii [9])	GI50 (K562)	MIC (Candida albicans [11])	MIC (Aspergillus fumigatus [13])	MIC (Nakaseomyces glabratus [14])	MIC (Lichtheimia corymbifera [15])	MIC (Trichophyton benhamiae [16])	MIC (Candida albicans [18])	MIC (Lichtheimia corymbifera [19])	MIC (Candida tropicalis [20])	MIC (Trichosporon beigelii [21])	MIC (Nakaseomyces glabratus [22])	further results
C[C@]12CC[C@@H]3c4ccc(OCCCCCCCBr)cc4CC[C@H]3[C@@H]1CCC2=O	> 125 µM	> 125 µM	49.9 µg/mL (≈ 112 µM)	16.3 µg/mL (≈ 36.4 µM)	> 50 µg/mL	> 125 µM	> 125 µM	> 125 µM	> 125 µM	13.1 µg/mL (≈ 29.3 µM)	> 125 µM	> 125 µM	> 125 µM	> 125 µM	> 125 µM	> 125 µM	> 125 µM	> 125 µM	> 125 µM	> 125 µM	MIC (Mycobacterium avium [2]): 16 µM (≈ 7.16 µg/mL); MIC (Mycobacterium kansasii [6]): 62.5 µM (≈ 28 µg/mL); MIC (Mycobacterium kansasii [8]): 62.5 µM (≈ 28 µg/mL); MIC (Mycobacterium kansasii [10]): 62.5 µM (≈ 28 µg/mL); MIC [12]: 32 µM (≈ 14.3 µg/mL); MIC (Mycobacterium avium [17]): 32 µM (≈ 14.3 µg/mL)
Cc1ccc(-n2nnnc2SCc2ccccc2)cc1	> 250 µM	62.5 µM (≈ 17.6 µg/mL)	12.5 µg/mL (≈ 44.3 µM)	4 µg/mL (≈ 14.2 µM)	19.7 µg/mL (≈ 69.8 µM)	> 250 µM	62.5 µM (≈ 17.6 µg/mL)	> 250 µM	> 250 µM	24.3 µg/mL (≈ 86.1 µM)	> 250 µM	250 µM (≈ 70.6 µg/mL)	> 250 µM	> 250 µM	31.3 µM (≈ 8.84 µg/mL)	> 250 µM	> 250 µM	> 250 µM	> 250 µM	> 250 µM	MIC (Mycobacterium avium [2]): 62.5 µM (≈ 17.6 µg/mL); MIC (Mycobacterium kansasii [6]): 16 µM (≈ 4.52 µg/mL); MIC (Mycobacterium kansasii [8]): 32 µM (≈ 9.04 µg/mL); MIC (Mycobacterium kansasii [10]): 16 µM (≈ 4.52 µg/mL); MIC (Mycobacterium kansasii [23]): 250 µM (≈ 70.6 µg/mL); MIC [12]: 32 µM (≈ 9.04 µg/mL); MIC (Mycobacterium kansasii [24]): 32 µM (≈ 9.04 µg/mL); MIC (Mycobacterium kansasii [25]): 250 µM (≈ 70.6 µg/mL); MIC [26]: 125 µM (≈ 35.3 µg/mL)
C[C@]12CC[C@@H]3c4ccc(OCCCCCCCSc5nnnn5-c5ccccc5)cc4CC[C@H]3[C@@H]1CCC2=O	> 250 µM	> 250 µM	> 50 µg/mL	20.3 µg/mL (≈ 37.3 µM)	> 50 µg/mL	> 250 µM	250 µM (≈ 136 µg/mL)	> 250 µM	> 250 µM	> 50 µg/mL	> 250 µM	> 250 µM	> 250 µM	> 250 µM	> 250 µM	> 250 µM	> 250 µM	> 250 µM	> 250 µM	> 250 µM	MIC (Mycobacterium kansasii [23]): > 500 µM; MIC [12]: > 500 µM; MIC (Mycobacterium kansasii [24]): > 500 µM; MIC (Mycobacterium kansasii [25]): > 500 µM; MIC [26]: > 500 µM
Clc1ccc(-n2nnnc2SCc2ccccc2)cc1Cl	> 250 µM	125 µM (≈ 42.2 µg/mL)	19.1 µg/mL (≈ 56.6 µM)	9.9 µg/mL (≈ 29.4 µM)	48.6 µg/mL (≈ 144 µM)	> 250 µM	250 µM (≈ 84.3 µg/mL)	> 250 µM	> 250 µM	> 50 µg/mL	> 250 µM	> 250 µM	> 250 µM	> 250 µM	125 µM (≈ 42.2 µg/mL)	> 250 µM	> 250 µM	> 250 µM	> 250 µM	> 250 µM	MIC (Mycobacterium avium [2]): 62.5 µM (≈ 21.1 µg/mL); MIC (Mycobacterium kansasii [6]): 8 µM (≈ 2.7 µg/mL); MIC (Mycobacterium kansasii [8]): 32 µM (≈ 10.8 µg/mL); MIC (Mycobacterium kansasii [10]): 16 µM (≈ 5.4 µg/mL); MIC (Mycobacterium kansasii [23]): 62.5 µM (≈ 21.1 µg/mL); MIC [12]: 16 µM (≈ 5.4 µg/mL); MIC (Mycobacterium kansasii [24]): 16 µM (≈ 5.4 µg/mL); MIC (Mycobacterium kansasii [25]): 32 µM (≈ 10.8 µg/mL); MIC (Mycobacterium avium [17]): 125 µM (≈ 42.2 µg/mL); MIC [26]: 32 µM (≈ 10.8 µg/mL)
C[C@]12CC[C@@H]3c4ccc(OCCCCCCCSc5nnnn5-c5ccc(Cl)c(Cl)c5)cc4CC[C@H]3[C@@H]1CCC2=O	> 250 µM	> 250 µM	> 50 µg/mL	50 µg/mL (≈ 81.5 µM)	> 50 µg/mL	> 250 µM	250 µM (≈ 153 µg/mL)	> 250 µM	> 250 µM	> 50 µg/mL	> 250 µM	> 250 µM	> 250 µM	> 250 µM	> 250 µM	> 250 µM	> 250 µM	> 250 µM	> 250 µM	> 250 µM	MIC (Mycobacterium kansasii [23]): > 500 µM; MIC (Mycobacterium kansasii [24]): > 500 µM; MIC (Mycobacterium kansasii [25]): > 500 µM; MIC [26]: > 500 µM
c1ccc(CSc2nnnn2-c2ccccc2)cc1	> 250 µM	62.5 µM (≈ 16.8 µg/mL)	22.5 µg/mL (≈ 83.8 µM)	8.7 µg/mL (≈ 32.4 µM)	41.6 µg/mL (≈ 155 µM)	> 250 µM	> 250 µM	> 250 µM	> 250 µM	36.1 µg/mL (≈ 135 µM)	> 250 µM	> 250 µM	> 250 µM	> 250 µM	31.3 µM (≈ 8.4 µg/mL)	> 250 µM	> 250 µM	> 250 µM	> 250 µM	> 250 µM	MIC (Mycobacterium avium [2]): 32 µM (≈ 8.59 µg/mL); MIC (Mycobacterium kansasii [6]): 16 µM (≈ 4.29 µg/mL); MIC (Mycobacterium kansasii [8]): 32 µM (≈ 8.59 µg/mL); MIC (Mycobacterium kansasii [10]): 16 µM (≈ 4.29 µg/mL); MIC (Mycobacterium kansasii [23]): 125 µM (≈ 33.5 µg/mL); MIC [12]: 16 µM (≈ 4.29 µg/mL); MIC (Mycobacterium kansasii [24]): 32 µM (≈ 8.59 µg/mL); MIC (Mycobacterium kansasii [25]): 125 µM (≈ 33.5 µg/mL); MIC (Mycobacterium avium [17]): 125 µM (≈ 33.5 µg/mL); MIC [26]: 62.5 µM (≈ 16.8 µg/mL)
